Measurements reported in the EternaBench riboswitch data.

System: MS2 coat protein
Assay: apparent Kd, MS2 coat protein; higher = weaker binding; RNA-MaP array; FMN 200 µM where present
Outline: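 Green signal from SNAP-549-labelled MS2 coat protein was normalised to red-channel RNA signal and to the median Fmax of control clusters. The protein was titrated from 0.7 or 1.5 nM, doubling to 3 µM, without and then with constant ligand, over designs transcribed by stalled E. coli RNA polymerase on Illumina sequencing-chip clusters, in 100 mM Tris-HCl pH 7.5, 80 mM KCl, 4 mM MgCl2, BSA, DTT, yeast tRNA and Tween-20. The apparent Kd is the median of filtered per-cluster binding-curve fits.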

[1] = designed as: OFF switch for flavin mononucleotide, no ligand
[2] = ligand present: flavin mononucleotide, designed as: OFF switch for flavin mononucleotide
[3] = designed as: ON switch for flavin mononucleotide, no ligand
[4] = ligand present: flavin mononucleotide, designed as: ON switch for flavin mononucleotide

Sequence | apparent Kd [1] [nM] | apparent Kd [2] [nM] | apparent Kd [3] [nM] | apparent Kd [4] [nM]
AAAUCCUACGAAGGAUAUACAAACAUGAGGAUCACCCAUGUGUGUUUCGUGUAACUGGAAUUCGGGUAGAAGGUCGUAGACAUA | 33.2 | 20.8 | – | –
CUAUGAAGAAUAGGAUAUUCGAUCAAGAGGAUAGAAGAAGGGUUACAUGAGGAUCACCCAUGUAUGCACAUGAGGAUCCCUUAG | 98.4 | 107 | – | –
AACACUUAAAAGUGAGGCGAUAGGUAGGAUAUACAUGAGGAUCACCCAUGUAUGGGCUAUCUGCGGUAGAAGGACCUCUGGCCC | 6.44 | 8.84 | – | –
UGAGCAUGAGGAUAUACAAGGCGUGCCGUAGCACGAGGUCUACAUGAGGAUCACCCAUGUAGAAGGCAUGUUCU | 16.8 | 36.9 | – | –
AAGUCGUGAGGAUAUACAUGGAUAUACAUUUAUGUGGACCUACAUGAGGAUCACCCAUGUAGAAGGCACGACUA | 196 | 93.5 | – | –
UAGAAGUCAGGAUAUGCAUGGCGGGACUUGCGUCGUGGCGUGCAGAAGGGACAUGAGGAUCACCCAUGUAAAGG | 159 | 265 | – | –
UCAUCUUGUCGAGGAUAUAUUAACAUGACAUGAGACACAUGAGGAUCACCCAUGUAUUUUUUUUUAUAGAAGGCGACUAUAUGU | – | – | 32.6 | 52.9
GUAAUUAAUGUAGGAUAUGCAAGGCGAACCUAAGCAGAAGGACAUGAGGAUCACCCAUGUAUUGCGGUCUGCGUUCAGAUCGCU | 19.5 | 49.5 | – | –
AGGCAGCUACAUGAGGAUCACCCAUGUCUGUUUGGAUCUUCCAGAAGGCACGUAAAAUCGGUGGGUGAGGAUAUGGUAGGUCCC | – | – | 30.9 | 9.91
CAGUACUGAGGAUAUACAUGAGGAUCACCCAUGUGUUCCAGCUAGGAAACUGGCAAAAGUAGAAGGCAGUACUG | 22.8 | 320 | – | –
UCCUUAUCGGUCAGGAUAUACACCCGUUUCUCCUUGUAGAAGGGACAUGAGGAUCACCCAUGUACUGUACAUUU | 30 | 31 | – | –
GCGCGAAGGUAGGAUAUCCAGGCAUCUUGCCGCGGAGAAGGACCCACAUGAGGAUCACCCAUGUGGUGAUCCUG | 13.5 | 14.4 | – | –
UAUAUAUAGUAAGGAUAUGUAAUUAUUUUAUUAACAGAAGGUACUGACAUGAGGAUCACCCAUGUUUUAGUGUGGGCAUGUAGA | 83.5 | 184 | – | –
GUGCUUUGGGAGAAGGCCGAUAGCAAAGCUAUCGGAGGAUAUUCAUACCGGAAACGGACAUGAGGAUCACCCAUGUGGCACAAA | – | – | 1430 | 44.5
AAACACGGACAUGAGGAUCACCCAUGUAAUAAUAACAUUGGGAGAAGGCCGAUUGCAAAGCAAUCGGAGGAUAUUCAUACCGUG | – | – | 279 | 447
GUCAGCUCGUGAGGAUAUACAUGAUAGAUCGAUUAAUUAAUUAAUUUAACAUGAGGAUCACCCAUGUAGAAGGUACGAGCUGAC | 52 | 66.3 | – | –
CAGGAUAGAGGAUAUACAUAGAUACAGAUUCAUGUGAUCCUACAUGAGGAUCACCCAUGUAGAAGGCUAUCCUG | 315 | 39.5 | – | –
GUAGAGUAGUGAGGAUAUACGAGAUCGAUAGAUCGGCGAUCCAUAUAUACAUGAGGAUCACCCAUGUAGAAGGCACUUCUCUAC | 6.99 | 103 | – | –
AUGCAGCCACCACAGGAUAUACGUGGAUCGACAUGAGGAUCACCCAUGUAUAUCCUAAUAAUUGCGUAGAAGGGUGGUCGGCUGG | – | – | 555 | 81.8
UUACUGUUAUAGAAGGGUAUUUGGGAAUUACAUGAGGAUCACCCAUGUUUUAUAGGAUAUGUAUAUAGUAUUUAAUCAAGUUUA | 17.8 | 15.7 | – | –
AGGUGACAUGAGGAUCACCCAUGUAAGGAUAUACGGUUAGUGGAGAGUUGGAGGAGAGGUAGAAGGUACGGAGC | 249 | 194 | – | –
CUUAUGUGAGGAUAUGGUGUUGGCCACAGGGAAAAGGUCCUCCAGAAGGCACAUGAGGAUCACCCAUGUAGUGA | 165 | 56.3 | – | –
AGGUACGGUCGAUCAUAUCAAGGUAGAAGGCGACUGGGAAUGUGAGACAUGAGGAUCACCCAUGUCGAGGAUAUACCUGAAAGU | 88.9 | 50.1 | – | –
UAGGACUACGUAGGAUAUGUAGUAUAUUACUACAUGAGGAUCACCCAUGUAAGCAUGUUAUUAGGACAGAAGGACGUGGUAAAU | – | – | 43.6 | 13.7
GCAUGGAAAGUGAGGAUAUACCACUGGAUACAGUGGUAGAAGGCACAUGAGGAUCACCCAUGUUCCUACCAUGC | 16.9 | 71.3 | – | –
AAAAAGCGAGGAUAUACAUGAGGAUCACCCAUGUCAAACGGUAAGACCGCAGGAAACAGUAGAAGGCGCAAAAA | 64.3 | 89.6 | – | –
CUAUAGAUAUGAGGAUAUGUAUAUCCAACAUGAGGAUCACCCAUGUUGAUGAUCACGUAUGUAAAGCAGAAGGCAUAUCUAUAG | – | – | – | 6.41
UUGCCACAUGAGGAUCACCCAUGUGAGGAUAUGGCCCGUUUGGCGUGUGCUGGUUCUGUCAGAAGGCGCGUGGG | 24.5 | 21.7 | – | –

Sequence | apparent Kd [1] [nM] | apparent Kd [2] [nM] | apparent Kd [3] [nM] | apparent Kd [4] [nM]
UAUUAAUACAUAUACAUGAGGAUCACCCAUGUCAAAAGACAUGAGGAUAUGGAUCCUAAUUGGAUCCAGAAGGCAUGAAUAAUU | – | – | 347 | 17.6
AGAUAUGAUGCAGGAUAUCUAUCUUGAAUGAGGAGAGAAGGGCAAGUAGAUAGAUAAGCCUCAUGACAUGAGGAUCACCCAUGU | 14.8 | 15.2 | – | –
CUCUUGUUAGGAUAUCAAACUGGCGGCGGAGCCGGCAGUAGUGAGAAGGGACAUGAGGAUCACCCAUGUAAGAA | 81.9 | 155 | – | –
CGAUCGUUGCAGAAGGUUAAAAUUUUAUCUACAUGUUUAACAUGAGGAUCACCCAUGUUUAUGAUGAAGGAUAUGCAAGGGUCG | 6.76 | 6.18 | – | –
UCGUACAUUCGAGGAUAUCGGUGAUAAAUAAUACGAGAAGGCGAUUUUAGGCAUAACGCCUUAGACAUGAGGAUCACCCAUGUA | – | – | 68.1 | 55.1
UUGCCUCAGAACAUGAGGAUCACCCAUGUGCUGCGGGCAACGUAGGAUAUGAUGGUAUGAUACCGUCAGAAGGAUGAUGGUACC | – | – | 5.86 | 5.32
UAGAAGUCAGGAUAUGCAUGGCGGGACUUGCGUCGUGGCGUGCAGAAGGGACAUGAGGAUCACCCAUGUGGAGA | 117 | 369 | – | –
GUAGCAUACCGAGGAUAUUCAGGGCGUGGAUAUACAUGAGGAUCACCCAUGUGGCGAAAGCCUAGGGAGAAGGCGGAAUGCUAC | – | – | 23.6 | 17
UGAAUCAAUACAGGAUAUGGUGACGCACAUGAGGAUCACCCAUGUCCGCAGCGUGCUAAGCACGCCCAGAAGGGUAUUGAUCUG | – | – | 1010 | 81
GUCACGAAUGUAGGAUAUCGAGUGGAAUACACUCGAGAAGGACAUGAGGAUCACCCAUGUACUAUGAAAGAUAAUAAACGUGAC | 14.9 | 19.5 | – | –
AACUGACAUGAGGAUCACCCAUGUCAGGAUAUGAUAUGUAAAAAAUAAAAAAUACUUAUCAGAAGGGACAUGGA | 22.7 | 41.3 | – | –
AUAAGUGCAGGAUAUACGGGAAGCUAGCGAAAGCUAGCAAAACAUGAGGAUCACCCAUGUAGAAGGGCACAAUA | 57.4 | 121 | – | –
GCCAUCACGUGAGGAUAUGCUCCCGUUUCGGGAGCAGAAGGCAUGUCAUAAGACAUGAGGAUCACCCAUGUAGAUAAGAUGGCA | – | – | 236 | 12.4
CAGUACUGAGGAUAUACAUGAGGAUCACCCAUGUGUUCGUGGUAGGAUAUCCGCAAAAGUAGAAGCCAGAAGGAGAUGUGCGUG | 17.7 | 13.9 | – | –
AGGCCGCUACGCCGGCUUCACGCACAGGAUAUGCAGUUACAUGAGGAUCACCCAUGUGGCCAUGUGCAGAAGGGUGGUUCGUGA | – | – | 22.1 | 5.44
UGGGUUACAGGAUAUACAUGAGGAUCACCCAUGUCAUGUUUCGUGGCGGAUAGCUCGAGUAGAAGGGUGCAUCC | 50 | 60.4 | – | –
UCUUUCUUUGUGAGGAUAUGCCCAAAUAAAAGCGGGCAGAAGGCACAUGAGGAUCACCCAUGUUCUGCGGUUUU | 54.5 | 486 | – | –
AGAUGGUAUAUAGGAUAUCAUGUGCAAACAUGAGGAUCACCCAUGUAGGAACGUCAGUUCAAUAAUGAGAAGGAUAUACCAUCU | – | – | 33.4 | 11.9
UUAUUUGUACAAGGAUAUCUAUUAUAUUCACAUCCUACAUGAGGAUCACCCAUGUUAUAUAUUUUAGAGAAGGUGUAUUGUCUG | – | – | 29.9 | 35.3
GGACGACACAUGAACAUGAGGAUCACCCAUGUAAAUUCUCAUGAGGAUAUGGAUCCUAAUUGGAUCCAGAAGGCGUGGUCGUCC | – | – | 961 | 507
GUCAGCUCGUGAGGAUAUACAACACUGCUUCGGCAGUGUAUUAAGAUCACAUGAGGAUCACCCAUGUAGAAGGCACGAGCUCAU | 15.2 | 246 | – | –
GUGAACAUGAGGAUCACCCAUGUAGCUCACUGCCAGUGGCUACAGGAUAUAGCACCUCGAGGGUGCUAGAAGGGUGGCCUAGAA | – | – | 62.9 | 16.8
CUCGGACAUGAGGAUCACCCAUGUGAGGAUAUGAUGCGAUCGUCGAAAGACGAUAGCAUCAGAAGGCACAAAUG | 75.6 | 301 | – | –
CGAAGUAGCACAGGAUAUCAUACAUGAGGAUCACCCAUGUCAAGAAACAAAUGAGAAGGGUGCAGACGGUGUUGGAGCUGUUGC | – | – | 192 | 26.6
AUGACAGGCAGAGCGCAACGGCGUACAUGAGGAUCACCCAUGUAGGAUAUGCUACACAAAGUGUAGCAGAAGGACAUGCGACGC | 23.4 | 42.2 | – | –
CUUUUGUGAGGAUAUCAGUAGUAUAAAAUAAAAUAUACUACUGAGAAGGCACAUGAGGAUCACCCAUGUUCCUC | 38.3 | 263 | – | –
CCAUAUAGGUAGGAUAUCGAUUUUAAUUAAUAUCGAGAAGGGUCAACAUGAGGAUCACCCAUGUCAGCAUGUAC | 80.4 | 75.5 | – | –
